Measurements of several laboratories.
Each line is one published result; the experiments were not run side by side. Values after ≈ are worked out from the molar mass of the structure shown.
Organism: Mycobacterium tuberculosis

CO[C@H]1/C=C/O[C@@]2(C)Oc3c(C)c(O)c4c(O)c(c(/C=N/N5CCN(C)CC5)c(O)c4c3C2=O)NC(=O)/C(C)=C\C=C\[C@H](C)[C@H](O)[C@@H](C)[C@@H](O)[C@@H](C)[C@H](OC(C)=O)[C@@H]1C  IC50 (microbial growth; H37RV): 0.004 µM
O=[N+]([O-])c1cn(Cc2cccc(Cn3cnc([N+](=O)[O-])c3)n2)cn1  MBC (microbial killing; H37RV; 21 days): > 200 µM
CC[C@@H](CO)NCCN[C@@H](CC)CO  IC50 (microbial growth; H37RV): 1.51 µM
O=[N+]([O-])c1cc2cc3ccc4oc([N+](=O)[O-])cc4c3cc2o1  MBC (microbial killing; H37RV): 0.062 µg/mL
O=[N+]([O-])c1ccc(/C(O)=C/C(=S)S)cc1  MBC (microbial killing; ATCC27294 H37RV): 31.2 µg/mL
CCCCCCC#Cc1cncc(-c2nnc(SCc3ccc([N+](=O)[O-])o3)n2C)c1  IC90 (microbial growth; ERDMAN): 0.24 µM
CCOC(=O)c1c(NC(=O)c2c(F)c(F)c(F)c(F)c2F)sc2c1CCN(CC)C2  MIC90 (microbial growth; H37RV): 0.23 µM (≈ 0.103 µg/mL)
c1cc(Cn2cnc3ccccc32)nc(Cn2cnc3ccccc32)c1  MBC (microbial killing; H37RV; 21 days): > 50 µM
O=C(O)c1nccnc1NC(=O)c1cccc2ccccc12  MIC50 (microbial growth; ATCC27294 H37RV): 1000 µM (≈ 293 µg/mL)
COc1nc2ccc(Br)cc2cc1[C@@H](c1ccccc1)[C@@](O)(CCN(C)C)c1cccc2ccccc12  MIC90 (microbial growth; H37RV): 0.05 µM (≈ 0.0278 µg/mL)
COC(=O)c1cc(-c2cccc(NC(=O)Nc3cccc(Br)c3)c2)on1  MIC (microbial growth; ATCC27294 H37RV; 7 days): 0.5 µg/mL (≈ 1.2 µM)
CCc1nc2ccc(Cl)cn2c1C(=O)NCc1ccc(N2CCC(c3ccc(OC(F)(F)F)cc3)CC2)cc1  IC50 (microbial growth; ERDMAN): 0.0031 µM
[H]/N=C(/N)N[C@H]1[C@H](O)[C@@H](O)[C@H](O[C@@H]2O[C@@H](C)[C@](O)(C=O)[C@H]2O[C@@H]2O[C@@H](CO)[C@H](O)[C@@H](O)[C@@H]2NC)[C@@H](N/C(N)=N\[H])[C@@H]1O  IC90 (microbial growth; H37RV): 0.28 µM
COC(=O)c1cc(-c2ccc(OC)c(NC(=O)Nc3ccc(Cl)c(Cl)c3)c2)on1  MIC (microbial growth; ATCC27294 H37RV; 7 days): 8 µg/mL (≈ 18.3 µM)
CNc1cc(-n2nc(C(=O)NCCN3C(C)CCCC3C)cc2Nc2cc(NC(=O)c3cncc(C(C)(C)C)c3)ccc2C)ncn1 (stereo not drawn)  MBC (microbial killing; H37RV; 5 days): 1.25 to 2.5 µM
NNC(=O)c1ccncc1  MIC (microbial growth; H37RV): > 13.7 µg/mL
CN(CC[C@H](N)CC(=O)N[C@H]1C=C[C@H](n2ccc(N)nc2=O)O[C@@H]1C(=O)O)C(=N)N  IC50 (microbial growth; H37RA): 19 µM
COC(=O)c1cc(-c2cccc(NC(=S)Nc3ccc(F)cc3F)c2)on1  MIC (microbial growth; ATCC27294 H37RV; 7 days): 2 µg/mL (≈ 5.14 µM)
CCCCCCC#Cc1cncc(-c2nnc(SCc3ccc([N+](=O)[O-])cc3)n2C)c1  IC50 (microbial growth): 1.3 µM
COC(=O)c1cc(-c2cccc(NC(=S)Nc3ccc(F)c(Cl)c3)c2)on1  MIC (microbial growth; ATCC27294 H37RV; 7 days): 4 µg/mL (≈ 9.86 µM)
CCCCCCC#Cc1cncc(-c2nnc(SCc3ccc(C#N)cc3)n2C)c1  IC90 (microbial growth; ERDMAN): > 100 µM
Cc1ccc(NC(=O)c2cccc(C(F)(F)F)c2)cc1Nc1nccn1-c1cc(NN2CCN(C)CC2)ncn1  MIC50 (microbial growth; H37RV): 9.67 µM (≈ 5.33 µg/mL)
COC(=O)c1cc(-c2cccc(NC(=O)Nc3ccc(F)cc3F)c2)on1  MIC (microbial growth; ATCC27294 H37RV; 7 days): 1 µg/mL (≈ 2.68 µM)
CCCCCCC#Cc1cncc(-c2nnc(SCc3ccc([N+](=O)[O-])o3)n2C2CC2)c1  IC50 (microbial growth; ERDMAN): 0.048 µM
COC(=O)c1cc(-c2ccc(NC(=O)Nc3ccc(Cl)c(Cl)c3)cc2)on1  MIC (microbial growth; ATCC27294 H37RV; 7 days): 0.5 µg/mL (≈ 1.23 µM)
Cc1cn(-c2cc(C(=O)Nc3ccc(C)c(Nc4nccn4-c4cc(NC5CC5)ncn4)c3)cc(C(F)(F)F)c2)cn1  MBC (microbial killing; H37RV; 5 days): 2.5 to 5 µM
COC(=O)c1cc(-c2cccc(NC(=O)Nc3cccc(C#N)c3)c2)on1  MIC (microbial growth; ATCC27294 H37RV; 7 days): 16 µg/mL (≈ 44.2 µM)
CCCCCCC#Cc1cncc(-c2nnc(SCc3ccc(Cl)c(F)c3)n2C)c1  IC90 (microbial growth; ERDMAN): 13 µM
CO[C@H]1/C=C/O[C@@]2(C)Oc3c(C)c(O)c4c(O)c(c(/C=N/N5CCN(C)CC5)c(O)c4c3C2=O)NC(=O)/C(C)=C\C=C\[C@H](C)[C@H](O)[C@@H](C)[C@@H](O)[C@@H](C)[C@H](OC(C)=O)[C@@H]1C  inhibition (microbial growth; H37RV; 12.5 µg/mL): 97%
CCCCCCC#Cc1cncc(-c2nnc(SCc3cc([N+](=O)[O-])cc([N+](=O)[O-])c3)n2C)c1  IC50 (microbial growth): 0.061 µM
COC(=O)c1cc(-c2cccc(NC(=O)Nc3ccc(OC)cc3)c2)on1  MIC (microbial growth; ATCC27294 H37RV; 7 days): 8 µg/mL (≈ 21.8 µM)
NNC(=O)c1ccncc1  IC50 (microbial growth; ERDMAN): 0.18 µM
Cc1ccc(NC(=O)c2cc(N3CCNCC3)cc(C(F)(F)F)c2)cc1Nc1nccn1-c1cc(NC2CC2)ncn1  MIC50 (microbial growth; H37RV): 0.63 µM (≈ 0.364 µg/mL)
